From ChEMBL document CHEMBL1147936, “Regulatory molecules for the 5-HT3 receptor ion channel gating system” (Bioorg Med Chem, 2007)
The source made the active and inactive calls. The rule behind the calls is not given here.

Columns and labels:
[1] = biological target: T1, 5-hydroxytryptamine receptor 3A (Cavia porcellus) (UniProt O70212); test: Antagonist activity at 5HT3 receptor in Hartley guinea-pig ileum assessed as effect on 5-hydroxytryptamine-induced muscle contraction; format: functional, tissue-based; set-up: concentration or dose not given beside the values
T1 sequence (whole entry): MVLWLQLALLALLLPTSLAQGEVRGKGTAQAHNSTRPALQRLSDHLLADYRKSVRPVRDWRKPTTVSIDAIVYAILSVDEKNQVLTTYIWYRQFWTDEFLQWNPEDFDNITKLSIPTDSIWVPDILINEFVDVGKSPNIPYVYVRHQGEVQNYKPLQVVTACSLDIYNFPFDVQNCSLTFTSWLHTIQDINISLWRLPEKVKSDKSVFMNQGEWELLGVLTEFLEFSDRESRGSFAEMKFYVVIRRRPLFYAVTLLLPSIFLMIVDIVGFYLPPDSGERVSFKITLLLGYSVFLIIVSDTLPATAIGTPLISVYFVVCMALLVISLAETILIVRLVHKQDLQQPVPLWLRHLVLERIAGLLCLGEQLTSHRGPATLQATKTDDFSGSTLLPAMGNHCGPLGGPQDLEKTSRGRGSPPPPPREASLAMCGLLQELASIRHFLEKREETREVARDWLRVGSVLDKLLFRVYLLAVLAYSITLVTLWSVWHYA
Procedure, shortened: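 Contractions to 5-HT recorded isometrically with and without compound present. Vehicle-treated preparation served as time-matched control. Antagonism expressed as the ratio of 5-HT contractile response in presence versus absence of compound.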

[2] = biological target: T1, 5-hydroxytryptamine receptor 3A (Cavia porcellus); test: Intrinsic activity at 5HT3 receptor in Hartley guinea-pig ileum assessed as muscle contraction relative to 5-hydroxytryptamine; format: tissue-based
[3] = biological target: T1, 5-hydroxytryptamine receptor 3A (Cavia porcellus); test: Agonist activity at 5HT3 receptor in Hartley guinea-pig ileum assessed as muscle contraction; format: functional, tissue-based
Procedure, shortened: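 Compounds added to the bath and contractions recorded isometrically. pD2 = negative log molar concentration giving 50% of maximum contraction, from individual concentration–response curves.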

[4] = biological target: T1, 5-hydroxytryptamine receptor 3A (Cavia porcellus); test: Intrinsic activity at 5HT3 receptor in Hartley guinea-pig ileum assessed as muscle contraction at 0.1 mM relative to 5-hydroxytryptamine; format: tissue-based

SMILES | Activity [1] [%] | Intrinsic activity [2] | pD2 [3] | Activity [4]
CN1CCN(c2nc3ccccc3o2)CC1 | 82 | 0.62 | 5.01 | –
CN1CCN(c2nc3cc(C(F)(F)F)ccc3o2)CC1 | 36 | – | < 4 | inactive
CN1CCN(c2nc3cc(C(C)(C)C)ccc3o2)CC1 | 47 | – | < 4 | inactive
COc1cccc2nc(N3CCN(C)CC3)oc12 | 57 | – | < 4 | inactive
Cc1cc(Cl)cc2nc(N3CCN(C)CC3)oc12 | 94 | 0.24 | 6.7 | –
CN1CCN(c2nc3cc(Cl)cc(Cl)c3o2)CC1 | 90 | 0.14 | 6.51 | –
NCCc1c[nH]c2ccc(O)cc12 | – | 1 | 5.34 | –
CC(=O)c1ccc2oc(N3CCN(C)CC3)nc2c1 | 22 | – | < 4 | inactive
CN1CCN(c2nc3cc(Br)ccc3o2)CC1 | 89 | 0.48 | 6.21 | –
CN1CCN(c2nc3cc([N+](=O)[O-])ccc3o2)CC1 | 79 | 0.52 | 6.1 | –
CCc1cc(C)cc2nc(N3CCN(C)CC3)oc12 | 99 | 0.26 | 6.46 | –
CN1CCN(c2nc3cc(Cl)ccc3o2)CC1 | 92 | 0.5 | 6.07 | –
Cc1ccc2oc(N3CCN(C)CC3)nc2c1 | 87 | 0.72 | 6 | –
CN1CCN(c2nc3cccc(Cl)c3o2)CC1 | 90 | 0.24 | 5.5 | –
CCOC(=O)c1ccc2oc(N3CCN(C)CC3)nc2c1 | 28 | – | < 4 | inactive
COc1ccc2oc(N3CCN(C)CC3)nc2c1 | 74 | 0.78 | 4.78 | –
CN1C2CCCC1CC(NC(=O)c1nn(C)c3ccccc13)C2 (stereo not drawn) | 100 | – | < 4 | inactive
CCc1ccc2oc(N3CCN(C)CC3)nc2c1 | 63 | – | < 4 | inactive
COc1cc(C)cc2nc(N3CCN(C)CC3)oc12 | 91 | 0.56 | 6.13 | –
CC(C)c1cccc2nc(N3CCN(C)CC3)oc12 | 81 | – | < 4 | inactive
CCc1cc(Cl)cc2nc(N3CCN(C)CC3)oc12 | 100 | 0.17 | 6.82 | –
CN1CCN(c2nc3cc(F)ccc3o2)CC1 | 91 | 0.64 | 5.57 | –
Cc1cc(Cl)c2oc(N3CCN(C)CC3)nc2c1 | 96 | 0.26 | 6.22 | –
COc1cc(Cl)cc2nc(N3CCN(C)CC3)oc12 | 92 | 0.62 | 6.16 | –
CCc1cccc2nc(N3CCN(C)CC3)oc12 | 90 | 0.15 | 5.48 | –
Cc1cc(C)c2oc(N3CCN(C)CC3)nc2c1 | 94 | 0.62 | 6.32 | –
Cc1cccc2nc(N3CCN(C)CC3)oc12 | 89 | 0.58 | 5.48 | –
CN1CCN(c2nc3cc(N)ccc3o2)CC1 | 73 | 0.76 | 4.97 | –
